ChEMBL document CHEMBL1275282, “Synthesis, characterization, oxidative degradation, antibacterial activity and acetylcholinesterase/butyrylcholinesterase inhibitory effects of some new phosphorus(V) hydrazides” (Eur J Med Chem, 2010)

B1: Cholinesterase (Homo sapiens), P06276 (protein)
chain: MHSKVTIICIRFLFWFLLLCMLIGKSHTEDDIIIATKNGKVRGMNLTVFGGTVTAFLGIPYAQPPLGRLRFKKPQSLTKWSDIWNATKYANSCCQNIDQSFPGFHGSEMWNPNTDLSEDCLYLNVWIPAPKPKNATVLIWIYGGGFQTGTSSLHVYDGKFLARVERVIVVSMNYRVGALGFLALPGNPEAPGNMGLFDQQLALQWVQKNIAAFGGNPKSVTLFGESAGAASVSLHLLSPGSHSLFTRAILQSGSFNAPWAVTSLYEARNRTLNLAKLTGCSRENETEIIKCLRNKDPQEILLNEAFVVPYGTPLSVNFGPTVDGDFLTDMPDILLELGQFKKTQILVGVNKDEGTAFLVYGAPGFSKDNNSIITRKEFQEGLKIFFPGVSEFGKESILFHYTDWVDDQRPENYREALGDVVGDYNFICPALEFTKKFSEWGNNAFFYYFEHRSSKLPWPEWMGVMHGYEIEFVFGLPLERRDNYTKAEEILSRSIVKRWANFAKYGNPNETQNNSTSWPVFKSTEQKYLTLNTESTRIMTKLRAQQCRFWTSFFPKVLEMTGNIDEAEWEWKAGFHRWNNYMMDWKNQFNDYTSKKESCVGL
B2: Acetylcholinesterase (Homo sapiens), P22303 (protein)
chain: MRPPQCLLHTPSLASPLLLLLLWLLGGGVGAEGREDAELLVTVRGGRLRGIRLKTPGGPVSAFLGIPFAEPPMGPRRFLPPEPKQPWSGVVDATTFQSVCYQYVDTLYPGFEGTEMWNPNRELSEDCLYLNVWTPYPRPTSPTPVLVWIYGGGFYSGASSLDVYDGRFLVQAERTVLVSMNYRVGAFGFLALPGSREAPGNVGLLDQRLALQWVQENVAAFGGDPTSVTLFGESAGAASVGMHLLSPPSRGLFHRAVLQSGAPNGPWATVGMGEARRRATQLAHLVGCPPGGTGGNDTELVACLRTRPAQVLVNHEWHVLPQESVFRFSFVPVVDGDFLSDTPEALINAGDFHGLQVLVGVVKDEGSYFLVYGAPGFSKDNESLISRAEFLAGVRVGVPQVSDLAAEAVVLHYTDWLHPEDPARLREALSDVVGDHNVVCPVAQLAGRLAAQGARVYAYVFEHRASTLSWPLWMGVPHGYEIEFIFGIPLDPSRNYTAEEKIFAQRLMRYWANFARTGDPNEPRDPKAPQWPPYTAGAQQYVSLDLRPLEVRRGLRAQACAFWNRFLPKLLSATDTLDEAERQWKAEFHRWSSYMVHWKNQFDHYSKQDRCSDL

How the values were obtained:
[1] = compound: O=C(NP(=O)(NN1CCCCC1)NN1CCCCC1)c1ccccc1; assay: (§1) Inhibition of human BChE by double reciprocal Lineweaver-Burke plot assay
How it was run: (§2)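 Kinetics used the same Ellman read-out, with substrate varied: acetylthiocholine for AChE, butyrylthiocholine for BChE. Rates were taken as OD min-1 with and without inhibitor. Km and Vmax were derived from double-reciprocal Lineweaver-Burk plots of 1/V against 1/[S].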

[2] = compound: O=C(NP(=O)(NN1CCOCC1)NN1CCOCC1)c1ccccc1; assay: as §1; how it was run: as §2
[3] = compound: O=P(NN1CCOCC1)(NN1CCOCC1)Oc1ccccc1; assay: as §1; how it was run: as §2
[4] = compound: O=P(NN1CCOCC1)(NN1CCOCC1)c1ccccc1; assay: as §1; how it was run: as §2
[5] = compound: O=P(O)(NN1CCCCC1)Oc1ccccc1; assay: as §1; how it was run: as §2
[6] = compound: O=C(NP(=O)(NN1CCCCC1)NN1CCCCC1)c1ccccc1; assay: (§3) Inhibition of human AChE by double reciprocal Lineweaver-Burke plot assay; how it was run: as §2
[7] = compound: O=C(NP(=O)(NN1CCOCC1)NN1CCOCC1)c1ccccc1; assay: as §3; how it was run: as §2
[8] = compound: O=P(NN1CCOCC1)(NN1CCOCC1)Oc1ccccc1; assay: as §3; how it was run: as §2
[9] = compound: O=P(O)(NN1CCCCC1)Oc1ccccc1; assay: as §3; how it was run: as §2

| Protein | Km [1] | Vmax [1] | Km [2] | Vmax [2] | Km [3] | Vmax [3] | Km [4] | Vmax [4] | Km [5] | Vmax [5] | Km [6] | Vmax [6] | Km [7] | Vmax [7] | Km [8] | Vmax [8] | Km [9] | Vmax [9] |
| --- | --- | --- | --- | --- | --- | --- | --- | --- | --- | --- | --- | --- | --- | --- | --- | --- | --- | --- |
| B1 | 75 µM | 55.6 mM/min | 50 µM | 23.5 mM/min | 85 µM | 66.4 mM/min | 67 µM | 71.4 mM/min | 67 µM | 27.8 mM/min |  |  |  |  |  |  |  |  |
| B2 |  |  |  |  |  |  |  |  |  |  | 45 µM | 40 mM/min | 49 µM | 55.5 mM/min | 47 µM | 37 mM/min | 51 µM | 11.1 mM/min |
